Measured values: PMC10338367 (Heliyon, 2023)

What was measured:
[1] = DPPH radical scavenging assay
[2] = test system: A172 cells; experiment: Flow cytometry analysis of cell cycle and apoptosis; type: cell-based, human; conditions: for G0-G1, percentage of cells / Sub G1, percentage of cells: A172, 4 μM
Outline: (§1)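 Cells from MD Anderson were grown in MEM with 10% FBS, penicillin-streptomycin and 1% glutamine at 37 °C, 5% CO₂. About 1 × 10⁶ cells per 10-cm plate were exposed to test compound (4 or 10 μM) for 0, 24, 48 or 72 h. Cells were spun down, PBS-washed, fixed overnight (12 h) in chilled 70% ethanol and PI-stained. Sub-G1, G0/G1, S and G2/M fractions were measured; mean ± S.D. of three experiments, untreated controls at each time.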

[3] = test system: LN229 human glioblastoma cells; experiment: WST cell viability assay, LN229; type: cell-based
Outline: (§2)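 Cells (MEM, 10% FBS, 37 °C, 5% CO₂) were seeded at 3 × 10³/well and pre-incubated 24 h. They were treated with test compound at 0.16, 0.8, 4, 20 or 100 μM for 24, 48 or 72 h, with DMSO as vehicle control. WST-1 was then added for 4 h at 37 °C and absorbance read at 516 nm (reference 600 nm). Viability was taken relative to untreated cells and IC50 read from dose-response curves at each time; ≥3 independent experiments.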

[4] = test system: LN229 cells; experiment: Flow cytometry analysis of cell cycle and apoptosis; type: cell-based, human; conditions: for G0-G1, percentage of cells: LN229, 4 μM
Outline: as §1

[5] = test system: A172 human glioblastoma cells; experiment: WST cell viability assay, A172; type: cell-based
Outline: as §2

[6] = test system: normal human astrocytes (NHA); experiment: WST cell viability assay, NHA; type: cell-based
Outline: as §2

Row | Structure (SMILES) | Percentage of antioxidant activity (DPPH) ([1]; 250 μM/mL) | Percentage of antioxidant activity (DPPH) ([1]; 500 μM/mL) | Percentage of antioxidant activity (DPPH) ([1]; 750 μM/mL) | Percentage of antioxidant activity (DPPH) ([1]; 1000 μM/mL) | IC50 ([3]; LN229, 24 h) | IC50 ([3]; LN229, 48 h) | IC50 ([3]; LN229, 72 h) | IC50 ([5]; A172, 72 h) | IC50 ([6]; 48 h) | further results
1 | O=C1O[C@H]([C@@H](O)CO)C(O)=C1O [Ascorbic acid, reference compound] | 74.08 ± 0.04% | 80.24 ± 0.01% | 85.79 ± 0.1% | 92.059 ± 0.08% | – | – | – | – | – | –
2 | COc1ccc(C(c2c(O)c3ccccc3oc2=O)c2c(O)c3ccccc3oc2=O)cc1 [HL, 3,3′-[(4-methoxyphenyl)methanediyl]bis(4-hydroxy-2Hchromen-2-one)] | 10.37 ± 0.08% | 15.12 ± 0.03% | 19.41 ± 0.02% | 25.62 ± 0.07% | 9550 nM | 1780 ± 50 nM | 850 ± 70 nM | 950 nM | 640 ± 60 nM | cell cycle arrest, phase ([2]; A172): cell cycle arrest was caused at G0/G1 phase; G0-G1, percentage of cells ([2]; 24 h): 67.66%; Sub G1, percentage of cells ([2]; 48 h): 6.48%; G0-G1, percentage of cells ([2]; 72 h): 59.23%; Sub G1, percentage of cells ([2]; 72 h): 4.55%; cell cycle arrest, phase ([4]; LN229): arrested at G0/G1 phase; G0-G1, percentage of cells ([4]; 24 h): 70.33%; G0-G1, percentage of cells ([4]; 48 h): 61.70%; G0-G1, percentage of cells ([4]; 72 h): 41.11%; IC50 ([5]; Homo sapiens, A 172, 24 h, A172, 24 h): 2680 ± 190 nM; IC50 ([6]; Homo sapiens, Astrocyte, 24 h): 3210 ± 40 nM; IC50 ([6]; Homo sapiens, Astrocyte, 72 h): 220 ± 40 nM
3 | CCCN(C)CCc1c[nH]c2ccccc12 [MPT, Methylprophyl tryptamine, reference compound] | – | – | – | – | 448 ± 300 nM | 447 ± 10 nM | 440 ± 70 nM | 430 ± 90 nM | 470 ± 40 nM | IC50 ([5]; A172, 48 h): 440 ± 130 nM; IC50 ([6]; 24 h): 490 ± 30 nM; IC50 ([6]; 72 h): 450 ± 40 nM
